A selection: hits, their analogues and other compounds. The true share with any hit is near 2.7%.
pPAFAH FP inh: pPAFAH enzyme inhibitors, primary screen, biochemical, fluorescence polarization, human; Platelet-activating factor acetylhydrolase (Homo sapiens), Q13093; recombinant pPAFAH, FP-rhodamine probe fluorescence polarization; inhibition, % at 3.39 µM; actives 1.5% (n = 330,000); AID 463082, 2010;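 active means inhibition above the mean inhibition across the screen plus 3 SD, cut at about 25% in these data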;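 further: inhibitors block binding of the rhodamine activity-based probe so polarization drops; 0% = enzyme with DMSO and 100% = wells lacking pPAFAH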
Target sequence (Q13093 whole entry, looked up): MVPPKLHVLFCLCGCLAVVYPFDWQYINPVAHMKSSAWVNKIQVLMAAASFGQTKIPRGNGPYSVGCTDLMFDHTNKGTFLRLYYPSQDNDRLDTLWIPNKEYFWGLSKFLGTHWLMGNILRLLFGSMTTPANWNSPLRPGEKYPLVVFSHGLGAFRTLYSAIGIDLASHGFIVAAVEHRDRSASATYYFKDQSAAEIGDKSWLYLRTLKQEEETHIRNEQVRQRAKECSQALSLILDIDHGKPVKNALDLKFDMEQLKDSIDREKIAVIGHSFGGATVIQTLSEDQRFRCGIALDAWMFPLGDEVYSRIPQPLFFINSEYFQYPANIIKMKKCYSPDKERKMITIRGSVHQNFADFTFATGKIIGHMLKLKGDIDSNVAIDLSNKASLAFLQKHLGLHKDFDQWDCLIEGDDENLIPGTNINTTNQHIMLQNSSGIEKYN
PAFAH1B3 inh: PAFAH1B3 enzyme inhibitors, primary screen, biochemical, fluorescence polarization, human; recombinant PAFAH1B3, FP-rhodamine probe; inhibition, % at 3.39 µM; actives 0.28% (n = 340,000); AID 492972, 2010;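 active means inhibition above the screen-wide average of all tested compounds plus 3 SD, cut at about 25% in these data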;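 further: 0% = enzyme with DMSO only and 100% = wells lacking PAFAH1B3 protein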
Target sequence (Q15102 whole entry, looked up): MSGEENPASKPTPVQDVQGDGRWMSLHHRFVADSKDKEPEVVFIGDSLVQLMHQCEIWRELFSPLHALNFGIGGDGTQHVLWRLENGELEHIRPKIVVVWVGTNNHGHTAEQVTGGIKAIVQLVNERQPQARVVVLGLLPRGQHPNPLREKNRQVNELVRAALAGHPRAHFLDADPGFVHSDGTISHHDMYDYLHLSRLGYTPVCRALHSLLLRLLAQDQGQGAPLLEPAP
PAFAH1B2 FP inh: PAFAH1B2 enzyme inhibitors, primary screen, biochemical, fluorescence polarization, human; recombinant PAFAH1B2, FP-rhodamine activity probe; inhibition, % at 3.39 µM; actives 1.2% (n = 340,000);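 active means inhibition above the mean of all tested compounds plus 3 SD, cut at about 24% in these data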;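 further: 0% = enzyme with DMSO and 100% = wells lacking PAFAH1B2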
RBBP9 inh: human RBBP9 inhibitors, primary screen, biochemical, fluorescence polarization, FP-Rh probe, HTS | inhibition, % at 7.94 µM | actives 0.2% (n = 220,000) | Serine hydrolase RBBP9 (Homo sapiens), O75884 | recombinant RBBP9;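 active means inhibition above the campaign mean of all tested compounds plus 3 SD, cut at about 14% in these data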;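 further: plate controls were DMSO wells with RBBP9 for no effect and wells lacking RBBP9 protein for full effect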
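system = RBBP9 protein | input = RBBP9 at 2.5 µM in dispensed solution, before mixing | measured by = fluorescence polarization (mP), excitation 525 nm, emission 598 nm | incubation = enzyme-compound preincubation 30 min, then probe labeling 45 min, 25 °C | buffer or medium = Tris-NaCl-Pluronic buffer, pH 8.0 | compound = single dose 7.94 µM | also added = FP-Rh probe, 375 nM dispensing solution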
PAFAH2 FP inh: PAFAH2 enzyme inhibitors, primary screen, biochemical, fluorescence polarization, human. actives 0.99% (n = 340,000). AID 492956, 2010. Platelet-activating factor acetylhydrolase 2, cytoplasmic (Homo sapiens), Q99487. inhibition, % at 3.39 µM. recombinant PAFAH2, FP-rhodamine activity probe;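 active means inhibition above the mean over all tested compounds plus 3 SD, cut at about 30% in these data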;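 further: inhibitors block probe labeling of enzyme so polarization drops; 0% = enzyme with DMSO and 100% = wells lacking PAFAH2 protein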
* marks the source's active call; other numbers are inactive results; / = not tested or not shown.

SMILES | pPAFAH FP inh | PAFAH1B3 inh | PAFAH1B2 FP inh | RBBP9 inh | PAFAH2 FP inh
CCOC(=O)n1n[n+]([O-])c2ccccc21 | -2 | -2 | 0 | -3 | 4
O=C(c1cc([N+](=O)[O-])ccc1N1CCN(S(=O)(=O)c2ccc(Cl)c(Cl)c2)CC1)N1CCOCC1 | 1 | -3 | 37* | -4 | 5
Cc1ccc(-c2[nH]ncc2/C=N/n2c(COc3ccccc3)nc3ccccc3c2=O)cc1 | -7 | -3 | -8 | -10 | -3
COc1ccc2c(c1)O[C@@H](c1cccc(C(F)(F)F)c1)[C@H](O)C2=O | 5 | 13 | 6 | -4 | 71*
CC(=O)N1CC(C)Sc2ccc(S(=O)(=O)N3CCCCC3)cc21 (stereo unspecified) | 3 | 10 | 2 | / | -2
COc1ccc(N2CCN(C(=O)C(Cc3ccccc3)NC(=O)c3ccccc3)CC2)cc1 (stereo unspecified) | / | 2 | 3 | / | 0
O=C(COC(=O)/C=C/c1ccc(Cl)cc1Cl)NCCC1=CCCCC1 | 5 | 3 | 1 | 6 | -4
COc1ccc(S(=O)(=O)N2CCOC23CCN(S(=O)(=O)c2cccs2)CC3)cc1 | / | 9 | 4 | / | 6
O=C(CCCN1C(=O)/C(=C/c2ccccc2Cl)SC1=S)NNC(=O)c1cccnc1 | 7 | -4 | 4 | -14 | 10
O=C(NCc1ccco1)c1cccc2c1C(=O)c1ccc(N3CCC(Cc4ccccc4)CC3)cc1S2(=O)=O | 33* | -15 | -22 | / | -13
Cc1cc(NC(=O)c2cnn3c(C(F)F)cc(-c4ccccc4)nc23)no1 | -1 | 4 | 4 | -2 | 2
CCCCC1=CC2=CC(=O)C(C)(OC(=O)CCC(=O)OC)C(=O)C2=CO1 (stereo unspecified) | 39* | / | / | / | /
CCc1cc2ccccc2nc1SCC(=O)Nc1cc(OC)c(OC)cc1C(=O)O | 33* | 9 | 14 | -7 | 16
Cc1ccc(/C=c2\sc3nc(-c4ccccc4Br)nn3c2=O)o1 | 24 | -2 | 7 | 5 | 13
COc1ccccc1Nc1nc2ccccc2n2cnnc12 | 4 | -2 | 1 | -6 | 7
O=C(Oc1ccc(-c2ccccc2)cc1)c1ccco1 | / | 9 | 32* | / | 6
COc1ccc(S(=O)(=O)Nc2ccc(-n3cccc3)cc2)cc1 | 28* | 0 | 2 | -4 | 9
COc1ccc(NCC(O)COc2ccc(C(C)(C)C)cc2)cc1 (stereo unspecified) | 12 | 8 | 27* | -4 | 0
CCOc1cc(C(=O)OCC(=O)c2c(C)[nH]c3ccccc23)ccc1OCC(=O)N1CCOCC1 | -5 | 3 | 2 | -5 | -3
CCOc1ccc(-n2cnc3sc(C)c(C)c3c2=O)cc1 | 0 | 0 | 5 | / | -1
COc1ccc(CCN2CC(C(=O)NCCCn3nc(C)cc3C)CCC2=O)cc1 (stereo unspecified) | -2 | 1 | 1 | / | 5
CSCCC(NC(=O)c1ccccc1Cl)C(=O)NNC(=O)c1ccccc1O (stereo unspecified) | 2 | 7 | 3 | / | -2
NC(=O)C1CCN(C2=C(Cl)C(=O)c3ccccc3C2=O)CC1 | 0 | 43* | 35* | -1 | 47*
COc1cccc(CN(C)C(=O)COc2ccc(C(=O)c3ccc(Cl)cc3)cc2)c1OC | 28* | -2 | 2 | / | 5
COc1ccc([C@H]2CC(=O)C=C(c3cccc(CO)c3)C2)cc1 | 0 | 3 | -4 | / | 0
SMILES | pPAFAH FP inh | PAFAH1B3 inh | PAFAH1B2 FP inh | RBBP9 inh | PAFAH2 FP inh
Cc1ccc(S(=O)(=O)N2CCOCC2)cc1C(=O)OCC(=O)c1ccc[nH]1 | 11 | 6 | 3 | / | 11
COc1ccc2[nH]c(C(=O)O)c(CCN3C(=O)c4ccc(C(=O)O)cc4C3=O)c2c1 | 4 | 0 | -3 | / | -5
O=C(COC(=O)c1ccc2c(c1)S(=O)(=O)c1ccccc1C2=O)NC1CC1 | 30* | 3 | 2 | -7 | -3
O=C(CCCOc1ccccc1)N1CCN(S(=O)(=O)c2ccc(Cl)cc2)CC1 | 7 | 9 | 29* | / | 3
O=C(COC(=O)C1CCC1)NCc1ccccc1Cl | 1 | 9 | 2 | 0 | 17
COc1ccccc1CNC(=O)CN1c2cccc3cccc(c23)S1(=O)=O | 31* | 8 | 3 | / | 8
CCOc1ncccc1C(=O)OCC(=O)NC1CCCCC1 | 31* | 8 | 3 | / | 79*
CCCCN(CC)C(=O)Cc1c(C(=O)O)[nH]c2ccc(Cl)cc12 | -3 | -1 | 50* | 2 | 1
CC(NC(=O)CN(C)S(=O)(=O)c1cccc2nsnc12)c1ccccc1 (stereo unspecified) | 2 | 3 | 31* | / | 1
N#CC1=C(N)NC(SCc2ccc(F)cc2)=C(C#N)C12CCCCC2 | 0 | -6 | 28* | 1 | 5
COc1ccc(OC)c(NC(=O)c2ccc(CSc3ncccn3)cc2)c1 | 2 | 11 | 0 | -5 | 10
O=c1[nH]c2cc(Cl)ccc2c(O)c1-c1cccc(Oc2ccccc2)c1 | -5 | 4 | 32* | / | 9
CC1(OC(=O)c2ccco2)C(=O)C=C2C=C(c3ccc(C#N)cc3)OC=C2C1=O (stereo unspecified) | 52* | / | / | / | /
COc1ccc(S(=O)(=O)Nc2c(C(=O)O)[nH]c3ccc(OC)cc23)c(OC)c1 | 8 | 7 | 16 | / | 18
Cc1cc(C)n(-c2ccc(C(=O)OCC(=O)Nc3ccc(Cl)c(S(=O)(=O)N(C)C)c3)cc2)n1 | 25* | 2 | -1 | -13 | 73*
Cc1cccc(C)c1NC(=O)CNC(=O)Cn1nc(C)c(C)c(C#N)c1=O | 2 | -5 | -2 | / | 2
COc1cc(NC(=O)Nc2ccc(Cl)c(Cl)c2)c(C(=O)O)cc1OC | 30* | 4 | 25* | 8 | 14
COc1cccc2c1C(=O)c1c(O)c3c(c(O)c1C2=O)C[C@@](O)(C(=O)CO)C[C@@H]3OC1CC(N)C(O)C(C)O1 (stereo partly specified) | / | 52* | 52* | / | 54*
O=S(=O)(CCC1CCCCN1)c1ccccc1 (stereo unspecified) | 3 | 6 | 2 | / | 6
COc1ccc(NC(=O)[C@@H]2CCCN2C(=O)c2cccs2)cc1S(=O)(=O)N1CCCCC1 | -2 | -4 | 5 | / | 0
CCc1ccc(S(=O)(=O)NCCc2csc(-c3ccccc3)n2)s1 | 14 | -2 | 39* | -18 | -4
N#C/C(=C\c1ccc(N2CCOCC2)o1)C(=O)NC1CCCCC1 | -2 | 3 | 24* | -9 | 2
